Data as given in ChEMBL document CHEMBL2157880, “Synthesis, antimycobacterial and antibacterial activity of ciprofloxacin derivatives containing a N-substituted benzyl moiety” (2012).
Converted amounts (≈) assume the structure as drawn.

System: Pseudomonas aeruginosa
Assay: Antibacterial activity against Pseudomonas aeruginosa 10-18 after 18 to 24 hrs by NCCLS method
Assay type: functional
How it was run: (§1)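 Standard NCCLS (M100-S11) MIC testing against Gram-positive and Gram-negative strains. Plates were incubated at 35 °C for 18–24 h. The MIC was read as the lowest concentration giving complete inhibition of visible bacterial growth.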

Structure (SMILES)	MIC
O=C(O)c1cn(C2CC2)c2cc(N3CCN(Cc4ccccc4)CC3)c(F)cc2c1=O	8 µg/mL (≈ 19 µM)

System: Klebsiella pneumoniae
Assay: Antibacterial activity against extended spectrum beta-lactamases producing Klebsiella pneumoniae 10-1 after 18 to 24 hrs by NCCLS method
Assay type: functional
How it was run: as §1

Structure (SMILES)	MIC
O=C(O)c1cn(C2CC2)c2cc(N3CCN(Cc4ccccc4)CC3)c(F)cc2c1=O	> 128 µg/mL

System: Staphylococcus aureus
Assay: Antibacterial activity against methicillin-resistant Staphylococcus aureus 10-11 after 18 to 24 hrs by NCCLS method
Assay type: functional
How it was run: (§2)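 Incubated at 35 °C for 18–24 h under NCCLS (M100-S11) standards. MIC was read as the lowest concentration giving complete inhibition of visible bacterial growth.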

Structure (SMILES)	MIC
O=C(O)c1cn(C2CC2)c2cc(N3CCN(Cc4ccccc4)CC3)c(F)cc2c1=O	64 µg/mL (≈ 152 µM)

System: Klebsiella pneumoniae
Assay: Antibacterial activity against extended spectrum beta-lactamases producing Klebsiella pneumoniae 10-2 after 18 to 24 hrs by NCCLS method
Assay type: functional
How it was run: as §1

Structure (SMILES)	MIC
O=C(O)c1cn(C2CC2)c2cc(N3CCN(Cc4ccccc4)CC3)c(F)cc2c1=O	> 128 µg/mL

System: Streptococcus pneumoniae
Assay: Antibacterial activity against Streptococcus pneumoniae 10-6 after 18 to 24 hrs by NCCLS method
Assay type: functional
How it was run: as §1

Structure (SMILES)	MIC
O=C(O)c1cn(C2CC2)c2cc(N3CCN(Cc4ccccc4)CC3)c(F)cc2c1=O	16 µg/mL (≈ 38 µM)

System: Escherichia coli
Assay: Antibacterial activity against Escherichia coli 10-3 after 18 to 24 hrs by NCCLS method
Assay type: functional
How it was run: as §1

Structure (SMILES)	MIC
O=C(O)c1cn(C2CC2)c2cc(N3CCN(Cc4ccccc4)CC3)c(F)cc2c1=O	16 µg/mL (≈ 38 µM)

System: Escherichia coli
Assay: Antibacterial activity against extended spectrum beta-lactamases producing Escherichia coli 10-3 after 18 to 24 hrs by NCCLS method
Assay type: functional
How it was run: as §1

Structure (SMILES)	MIC
O=C(O)c1cn(C2CC2)c2cc(N3CCN(Cc4ccccc4)CC3)c(F)cc2c1=O	> 128 µg/mL

System: Streptococcus pneumoniae
Assay: Antibacterial activity against Streptococcus pneumoniae 10-1 after 18 to 24 hrs by NCCLS method
Assay type: functional
How it was run: as §1

Structure (SMILES)	MIC
O=C(O)c1cn(C2CC2)c2cc(N3CCN(Cc4ccccc4)CC3)c(F)cc2c1=O	16 µg/mL (≈ 38 µM)

System: Enterococcus faecalis
Assay: Antibacterial activity against Enterococcus faecalis 10-7 after 18 to 24 hrs by NCCLS method
Assay type: functional
How it was run: as §1

Structure (SMILES)	MIC
O=C(O)c1cn(C2CC2)c2cc(N3CCN(Cc4ccccc4)CC3)c(F)cc2c1=O	16 µg/mL (≈ 38 µM)

System: Enterococcus faecium
Assay: Antibacterial activity against Enterococcus faecium 10-6 after 18 to 24 hrs by NCCLS method
Assay type: functional
How it was run: as §1

Structure (SMILES)	MIC
O=C(O)c1cn(C2CC2)c2cc(N3CCN(Cc4ccccc4)CC3)c(F)cc2c1=O	16 µg/mL (≈ 38 µM)

System: Klebsiella pneumoniae
Assay: Antibacterial activity against Klebsiella pneumoniae 10-3 after 18 to 24 hrs by NCCLS method
Assay type: functional
How it was run: as §1

Structure (SMILES)	MIC
O=C(O)c1cn(C2CC2)c2cc(N3CCN(Cc4ccccc4)CC3)c(F)cc2c1=O	16 µg/mL (≈ 38 µM)

System: Pseudomonas aeruginosa
Assay: Antibacterial activity against Pseudomonas aeruginosa 10-15 after 18 to 24 hrs by NCCLS method
Assay type: functional
How it was run: as §1

Structure (SMILES)	MIC
O=C(O)c1cn(C2CC2)c2cc(N3CCN(Cc4ccccc4)CC3)c(F)cc2c1=O	32 µg/mL (≈ 75.9 µM)

System: Pseudomonas aeruginosa
Assay: Antibacterial activity against Pseudomonas aeruginosa 10-9 after 18 to 24 hrs by NCCLS method
Assay type: functional
How it was run: as §1

Structure (SMILES)	MIC
O=C(O)c1cn(C2CC2)c2cc(N3CCN(Cc4ccccc4)CC3)c(F)cc2c1=O	16 µg/mL (≈ 38 µM)

System: Enterococcus faecium
Assay: Antibacterial activity against Enterococcus faecium 10-9 after 18 to 24 hrs by NCCLS method
Assay type: functional
How it was run: as §1

Structure (SMILES)	MIC
O=C(O)c1cn(C2CC2)c2cc(N3CCN(Cc4ccccc4)CC3)c(F)cc2c1=O	16 µg/mL (≈ 38 µM)

System: Mycobacterium tuberculosis
Assay: Antimycobacterial activity against Mycobacterium tuberculosis H37Rv ATCC 27294 by microplate alamar blue assay
Assay type: functional
How it was run: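 Microplate Alamar Blue fluorescence assay on strain H37Rv ATCC 27294. MIC was the lowest concentration cutting fluorescence by ≥90% against the mean of replicate bacterium-only controls.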

Structure (SMILES)	MIC
O=C(O)c1cn(C2CC2)c2cc(N3CCN(Cc4ccccc4)CC3)c(F)cc2c1=O	1 µg/mL (≈ 2.37 µM)

System: Staphylococcus aureus
Assay: Antibacterial activity against methicillin-resistant Staphylococcus aureus 10-13 after 18 to 24 hrs by NCCLS method
Assay type: functional
How it was run: as §2

Structure (SMILES)	MIC
O=C(O)c1cn(C2CC2)c2cc(N3CCN(Cc4ccccc4)CC3)c(F)cc2c1=O	64 µg/mL (≈ 152 µM)

System: Staphylococcus aureus
Assay: Antibacterial activity against methicillin-resistant Staphylococcus aureus 10-15 after 18 to 24 hrs by NCCLS method
Assay type: functional
How it was run: as §2

Structure (SMILES)	MIC
O=C(O)c1cn(C2CC2)c2cc(N3CCN(Cc4ccccc4)CC3)c(F)cc2c1=O	16 µg/mL (≈ 38 µM)

System: Staphylococcus epidermidis
Assay: Antibacterial activity against methicillin-resistant Staphylococcus epidermidis 10-13 after 18 to 24 hrs by NCCLS method
Assay type: functional
How it was run: as §2

Structure (SMILES)	MIC
O=C(O)c1cn(C2CC2)c2cc(N3CCN(Cc4ccccc4)CC3)c(F)cc2c1=O	0.5 µg/mL (≈ 1.19 µM)

System: Staphylococcus epidermidis
Assay: Antibacterial activity against methicillin-sensitive Staphylococcus epidermidis 10-15 after 18 to 24 hrs by NCCLS method
Assay type: functional
How it was run: as §2

Structure (SMILES)	MIC
O=C(O)c1cn(C2CC2)c2cc(N3CCN(Cc4ccccc4)CC3)c(F)cc2c1=O	16 µg/mL (≈ 38 µM)

System: Escherichia coli
Assay: Antibacterial activity against Escherichia coli 10-1 after 18 to 24 hrs by NCCLS method
Assay type: functional
How it was run: as §1

Structure (SMILES)	MIC
O=C(O)c1cn(C2CC2)c2cc(N3CCN(Cc4ccccc4)CC3)c(F)cc2c1=O	> 128 µg/mL

System: Staphylococcus epidermidis
Assay: Antibacterial activity against methicillin-sensitive Staphylococcus epidermidis 10-11 after 18 to 24 hrs by NCCLS method
Assay type: functional
How it was run: as §1

Structure (SMILES)	MIC
O=C(O)c1cn(C2CC2)c2cc(N3CCN(Cc4ccccc4)CC3)c(F)cc2c1=O	32 µg/mL (≈ 75.9 µM)

System: Escherichia coli
Assay: Antibacterial activity against extended spectrum beta-lactamases producing Escherichia coli 10-2 after 18 to 24 hrs by NCCLS method
Assay type: functional
How it was run: as §1

Structure (SMILES)	MIC
O=C(O)c1cn(C2CC2)c2cc(N3CCN(Cc4ccccc4)CC3)c(F)cc2c1=O	> 128 µg/mL

System: Enterococcus faecalis
Assay: Antibacterial activity against Enterococcus faecalis 10-5 after 18 to 24 hrs by NCCLS method
Assay type: functional
How it was run: as §1

Structure (SMILES)	MIC
O=C(O)c1cn(C2CC2)c2cc(N3CCN(Cc4ccccc4)CC3)c(F)cc2c1=O	16 µg/mL (≈ 38 µM)

System: Staphylococcus aureus
Assay: Antibacterial activity against Staphylococcus aureus ATCC 2592 after 18 to 24 hrs by NCCLS method
Assay type: functional
How it was run: as §1

Structure (SMILES)	MIC
O=C(O)c1cn(C2CC2)c2cc(N3CCN(Cc4ccccc4)CC3)c(F)cc2c1=O	0.25 µg/mL (≈ 0.593 µM)

System: Pseudomonas aeruginosa
Assay: Antibacterial activity against Pseudomonas aeruginosa 10-20 after 18 to 24 hrs by NCCLS method
Assay type: functional
How it was run: as §1

Structure (SMILES)	MIC
O=C(O)c1cn(C2CC2)c2cc(N3CCN(Cc4ccccc4)CC3)c(F)cc2c1=O	16 µg/mL (≈ 38 µM)

System: Staphylococcus aureus
Assay: Antibacterial activity against methicillin-sensitive Staphylococcus aureus 10-14 after 18 to 24 hrs by NCCLS method
Assay type: functional
How it was run: as §1

Structure (SMILES)	MIC
O=C(O)c1cn(C2CC2)c2cc(N3CCN(Cc4ccccc4)CC3)c(F)cc2c1=O	0.25 µg/mL (≈ 0.593 µM)

System: Klebsiella pneumoniae
Assay: Antibacterial activity against Klebsiella pneumoniae 10-2 after 18 to 24 hrs by NCCLS method
Assay type: functional
How it was run: as §1

Structure (SMILES)	MIC
O=C(O)c1cn(C2CC2)c2cc(N3CCN(Cc4ccccc4)CC3)c(F)cc2c1=O	> 128 µg/mL

System: Enterococcus faecalis
Assay: Antibacterial activity against Enterococcus faecalis 10-6 after 18 to 24 hrs by NCCLS method
Assay type: functional
How it was run: as §1

Structure (SMILES)	MIC
O=C(O)c1cn(C2CC2)c2cc(N3CCN(Cc4ccccc4)CC3)c(F)cc2c1=O	16 µg/mL (≈ 38 µM)

System: Pseudomonas aeruginosa
Assay: Antibacterial activity against Pseudomonas aeruginosa 10-12 after 18 to 24 hrs by NCCLS method
Assay type: functional
How it was run: as §1

Structure (SMILES)	MIC
O=C(O)c1cn(C2CC2)c2cc(N3CCN(Cc4ccccc4)CC3)c(F)cc2c1=O	16 µg/mL (≈ 38 µM)

System: Klebsiella pneumoniae
Assay: Antibacterial activity against Klebsiella pneumoniae 10-4 after 18 to 24 hrs by NCCLS method
Assay type: functional
How it was run: as §1

Structure (SMILES)	MIC
O=C(O)c1cn(C2CC2)c2cc(N3CCN(Cc4ccccc4)CC3)c(F)cc2c1=O	> 128 µg/mL

System: Staphylococcus epidermidis
Assay: Antibacterial activity against methicillin-resistant Staphylococcus epidermidis 10-10 after 18 to 24 hrs by NCCLS method
Assay type: functional
How it was run: as §2

Structure (SMILES)	MIC
O=C(O)c1cn(C2CC2)c2cc(N3CCN(Cc4ccccc4)CC3)c(F)cc2c1=O	16 µg/mL (≈ 38 µM)

System: Escherichia coli
Assay: Antibacterial activity against Escherichia coli ATCC 25922 after 18 to 24 hrs by NCCLS method
Assay type: functional
How it was run: as §1

Structure (SMILES)	MIC
O=C(O)c1cn(C2CC2)c2cc(N3CCN(Cc4ccccc4)CC3)c(F)cc2c1=O	0.25 µg/mL (≈ 0.593 µM)

System: Escherichia coli
Assay: Antibacterial activity against extended spectrum beta-lactamases producing Escherichia coli 10-4 after 18 to 24 hrs by NCCLS method
Assay type: functional
How it was run: as §1

Structure (SMILES)	MIC
O=C(O)c1cn(C2CC2)c2cc(N3CCN(Cc4ccccc4)CC3)c(F)cc2c1=O	16 µg/mL (≈ 38 µM)

System: Escherichia coli
Assay: Antibacterial activity against Escherichia coli 10-2 after 18 to 24 hrs by NCCLS method
Assay type: functional
How it was run: as §1

Structure (SMILES)	MIC
O=C(O)c1cn(C2CC2)c2cc(N3CCN(Cc4ccccc4)CC3)c(F)cc2c1=O	16 µg/mL (≈ 38 µM)

System: Staphylococcus aureus
Assay: Antibacterial activity against methicillin-sensitive Staphylococcus aureus 10-13 after 18 to 24 hrs by NCCLS method
Assay type: functional
How it was run: as §1

Structure (SMILES)	MIC
O=C(O)c1cn(C2CC2)c2cc(N3CCN(Cc4ccccc4)CC3)c(F)cc2c1=O	0.25 µg/mL (≈ 0.593 µM)

System: Klebsiella pneumoniae
Assay: Antibacterial activity against extended spectrum beta-lactamases producing Klebsiella pneumoniae 10-3 after 18 to 24 hrs by NCCLS method
Assay type: functional
How it was run: as §1

Structure (SMILES)	MIC
O=C(O)c1cn(C2CC2)c2cc(N3CCN(Cc4ccccc4)CC3)c(F)cc2c1=O	> 128 µg/mL

System: Staphylococcus aureus
Assay: Antibacterial activity against methicillin-sensitive Staphylococcus aureus 10-11 after 18 to 24 hrs by NCCLS method
Assay type: functional
How it was run: as §1

Structure (SMILES)	MIC
O=C(O)c1cn(C2CC2)c2cc(N3CCN(Cc4ccccc4)CC3)c(F)cc2c1=O	0.25 µg/mL (≈ 0.593 µM)

System: Pseudomonas aeruginosa
Assay: Antibacterial activity against Pseudomonas aeruginosa 10-5 after 18 to 24 hrs by NCCLS method
Assay type: functional
How it was run: as §1

Structure (SMILES)	MIC
O=C(O)c1cn(C2CC2)c2cc(N3CCN(Cc4ccccc4)CC3)c(F)cc2c1=O	16 µg/mL (≈ 38 µM)
